Reference: ChEMBL document CHEMBL1681705, “Optimisation of ITK inhibitors through successive iterative design cycles” (Bioorg Med Chem Lett, 2011)

Key:
[1] = biological target: T1, cGMP-dependent protein kinase 1 (Homo sapiens) (UniProt Q13976); assay: Inhibition of PKG1beta at 0.1 uM; values are per cent of control
T1 sequence (whole entry): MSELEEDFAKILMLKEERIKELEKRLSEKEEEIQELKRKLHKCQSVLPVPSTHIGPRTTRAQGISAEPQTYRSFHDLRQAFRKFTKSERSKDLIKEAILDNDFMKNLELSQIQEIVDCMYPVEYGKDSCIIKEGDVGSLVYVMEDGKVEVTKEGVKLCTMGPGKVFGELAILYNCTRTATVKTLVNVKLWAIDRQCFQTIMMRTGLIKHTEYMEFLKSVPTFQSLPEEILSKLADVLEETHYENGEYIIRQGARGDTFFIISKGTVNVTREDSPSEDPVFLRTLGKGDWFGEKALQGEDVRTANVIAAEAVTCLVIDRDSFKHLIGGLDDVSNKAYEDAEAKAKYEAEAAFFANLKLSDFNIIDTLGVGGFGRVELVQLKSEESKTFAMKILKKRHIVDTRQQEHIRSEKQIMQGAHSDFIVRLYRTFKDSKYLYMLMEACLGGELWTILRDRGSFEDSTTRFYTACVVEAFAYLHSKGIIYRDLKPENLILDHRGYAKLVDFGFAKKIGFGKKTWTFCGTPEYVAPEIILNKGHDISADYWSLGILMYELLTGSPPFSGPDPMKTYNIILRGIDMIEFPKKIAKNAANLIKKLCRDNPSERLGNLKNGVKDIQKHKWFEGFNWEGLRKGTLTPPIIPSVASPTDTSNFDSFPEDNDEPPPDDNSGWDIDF

[2] = biological target: Death-associated protein kinase 2 (Homo sapiens) (UniProt Q9UIK4); assay: Inhibition of DAPK2 at 0.1 uM; values are per cent of control
[3] = biological target: T2, Tyrosine-protein kinase JAK3 (Homo sapiens) (UniProt P52333); assay: Inhibition of JAK3 at 1 uM
T2 sequence (whole entry): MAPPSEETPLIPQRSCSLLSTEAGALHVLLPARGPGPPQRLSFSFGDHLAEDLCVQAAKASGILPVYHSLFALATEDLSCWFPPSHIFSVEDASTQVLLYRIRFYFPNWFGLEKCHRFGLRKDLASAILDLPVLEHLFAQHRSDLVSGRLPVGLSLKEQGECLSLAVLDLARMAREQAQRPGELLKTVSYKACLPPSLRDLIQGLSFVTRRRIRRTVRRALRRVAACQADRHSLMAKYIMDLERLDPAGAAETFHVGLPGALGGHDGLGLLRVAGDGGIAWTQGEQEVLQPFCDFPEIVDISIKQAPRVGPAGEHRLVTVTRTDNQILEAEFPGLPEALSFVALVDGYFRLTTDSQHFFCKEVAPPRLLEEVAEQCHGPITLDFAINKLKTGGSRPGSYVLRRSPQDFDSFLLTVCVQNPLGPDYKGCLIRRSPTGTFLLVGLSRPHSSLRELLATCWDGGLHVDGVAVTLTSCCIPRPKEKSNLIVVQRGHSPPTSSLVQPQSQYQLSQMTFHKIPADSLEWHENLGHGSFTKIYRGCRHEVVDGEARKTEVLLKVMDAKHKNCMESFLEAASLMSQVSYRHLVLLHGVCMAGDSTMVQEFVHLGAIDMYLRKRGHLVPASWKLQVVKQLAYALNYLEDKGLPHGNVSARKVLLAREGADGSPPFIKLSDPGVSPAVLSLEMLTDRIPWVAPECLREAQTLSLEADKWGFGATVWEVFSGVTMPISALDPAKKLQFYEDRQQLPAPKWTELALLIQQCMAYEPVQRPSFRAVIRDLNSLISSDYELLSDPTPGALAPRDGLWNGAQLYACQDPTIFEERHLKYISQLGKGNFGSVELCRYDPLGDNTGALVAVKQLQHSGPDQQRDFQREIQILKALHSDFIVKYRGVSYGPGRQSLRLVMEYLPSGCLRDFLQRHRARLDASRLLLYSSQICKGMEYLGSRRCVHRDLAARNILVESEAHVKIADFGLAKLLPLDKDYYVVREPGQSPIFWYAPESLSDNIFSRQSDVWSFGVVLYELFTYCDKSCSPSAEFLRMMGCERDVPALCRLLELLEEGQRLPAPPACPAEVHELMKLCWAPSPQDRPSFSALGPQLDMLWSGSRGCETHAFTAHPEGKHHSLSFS
Procedure, shortened: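 Each selected inhibitor was tested at two concentrations, 0.1 and 1.0 micromolar. Values are reported as inhibition at each concentration.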

[4] = biological target: Platelet-derived growth factor receptor beta (Homo sapiens) (UniProt P09619); assay: Inhibition of PDGFRbeta at 0.1 uM; values are per cent of control
[5] = biological target: T3, Ephrin type-A receptor 1 (Homo sapiens) (UniProt P21709); assay: Inhibition of EphA1 at 0.1 uM; values are per cent of control
T3 sequence (whole entry): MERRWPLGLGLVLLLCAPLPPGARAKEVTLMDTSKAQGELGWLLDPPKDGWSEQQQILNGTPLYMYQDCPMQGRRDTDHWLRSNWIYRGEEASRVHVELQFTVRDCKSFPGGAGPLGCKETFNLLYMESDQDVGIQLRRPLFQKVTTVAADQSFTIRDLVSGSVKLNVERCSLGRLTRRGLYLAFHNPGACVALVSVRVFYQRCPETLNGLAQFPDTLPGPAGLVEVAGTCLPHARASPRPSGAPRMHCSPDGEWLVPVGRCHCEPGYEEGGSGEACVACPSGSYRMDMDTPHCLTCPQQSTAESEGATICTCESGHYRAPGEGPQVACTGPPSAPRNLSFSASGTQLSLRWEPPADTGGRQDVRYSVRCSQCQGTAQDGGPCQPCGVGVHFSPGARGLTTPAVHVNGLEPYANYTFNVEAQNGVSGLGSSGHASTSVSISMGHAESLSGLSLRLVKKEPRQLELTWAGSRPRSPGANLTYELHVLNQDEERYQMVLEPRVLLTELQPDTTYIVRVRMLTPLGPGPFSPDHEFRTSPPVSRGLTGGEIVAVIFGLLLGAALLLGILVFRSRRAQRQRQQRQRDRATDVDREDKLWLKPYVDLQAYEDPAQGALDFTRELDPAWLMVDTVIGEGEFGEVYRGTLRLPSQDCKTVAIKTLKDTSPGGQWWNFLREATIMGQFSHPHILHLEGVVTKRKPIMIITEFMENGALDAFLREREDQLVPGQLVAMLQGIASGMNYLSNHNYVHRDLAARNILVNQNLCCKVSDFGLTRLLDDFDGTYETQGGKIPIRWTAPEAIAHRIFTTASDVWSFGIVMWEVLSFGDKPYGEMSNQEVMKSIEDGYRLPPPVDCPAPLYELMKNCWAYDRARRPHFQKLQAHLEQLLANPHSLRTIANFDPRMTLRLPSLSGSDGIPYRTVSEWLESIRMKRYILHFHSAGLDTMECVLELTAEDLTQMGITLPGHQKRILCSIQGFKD

Sequence of Death-associated protein kinase 2 (Homo sapiens) (Q9UIK4 whole entry, looked up): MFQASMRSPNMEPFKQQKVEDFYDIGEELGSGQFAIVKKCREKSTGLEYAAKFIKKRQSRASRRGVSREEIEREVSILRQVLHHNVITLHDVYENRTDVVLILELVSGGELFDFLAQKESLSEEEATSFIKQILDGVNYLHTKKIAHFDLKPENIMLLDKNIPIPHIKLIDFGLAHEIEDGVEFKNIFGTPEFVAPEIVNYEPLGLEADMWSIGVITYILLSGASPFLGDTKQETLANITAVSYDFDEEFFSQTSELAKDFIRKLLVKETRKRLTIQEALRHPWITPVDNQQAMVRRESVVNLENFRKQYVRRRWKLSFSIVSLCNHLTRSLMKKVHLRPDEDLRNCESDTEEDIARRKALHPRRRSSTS
Sequence of Platelet-derived growth factor receptor beta (Homo sapiens) (P09619 whole entry): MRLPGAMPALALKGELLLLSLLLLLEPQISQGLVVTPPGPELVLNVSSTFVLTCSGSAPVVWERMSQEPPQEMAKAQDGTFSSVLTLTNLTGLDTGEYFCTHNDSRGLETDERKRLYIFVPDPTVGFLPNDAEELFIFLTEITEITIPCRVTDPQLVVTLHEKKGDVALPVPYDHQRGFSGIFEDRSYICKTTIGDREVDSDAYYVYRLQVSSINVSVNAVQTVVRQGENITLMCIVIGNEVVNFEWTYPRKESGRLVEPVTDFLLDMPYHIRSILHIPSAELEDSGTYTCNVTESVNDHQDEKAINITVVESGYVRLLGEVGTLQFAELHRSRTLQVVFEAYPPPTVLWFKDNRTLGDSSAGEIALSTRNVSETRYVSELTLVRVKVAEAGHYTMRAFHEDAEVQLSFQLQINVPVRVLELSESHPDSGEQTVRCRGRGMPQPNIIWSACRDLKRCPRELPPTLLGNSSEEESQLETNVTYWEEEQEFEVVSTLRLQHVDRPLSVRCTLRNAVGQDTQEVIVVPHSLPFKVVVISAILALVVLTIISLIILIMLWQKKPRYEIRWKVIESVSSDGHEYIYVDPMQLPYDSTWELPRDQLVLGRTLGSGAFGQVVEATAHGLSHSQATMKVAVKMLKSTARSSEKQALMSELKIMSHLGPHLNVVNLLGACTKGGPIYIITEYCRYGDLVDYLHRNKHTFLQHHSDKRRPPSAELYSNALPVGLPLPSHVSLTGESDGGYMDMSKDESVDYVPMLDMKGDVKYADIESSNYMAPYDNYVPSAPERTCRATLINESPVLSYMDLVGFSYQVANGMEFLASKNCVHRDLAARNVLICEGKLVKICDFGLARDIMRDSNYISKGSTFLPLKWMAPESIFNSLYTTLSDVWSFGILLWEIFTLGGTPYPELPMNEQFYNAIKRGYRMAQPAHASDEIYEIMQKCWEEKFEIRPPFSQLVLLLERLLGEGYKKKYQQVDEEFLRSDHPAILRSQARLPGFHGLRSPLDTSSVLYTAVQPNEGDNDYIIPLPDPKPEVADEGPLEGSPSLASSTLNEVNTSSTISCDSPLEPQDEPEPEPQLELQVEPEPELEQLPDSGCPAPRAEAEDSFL

Row | residual activity [1] | inhibition [3] | residual activity [4] | residual activity [5] | SMILES | residual activity [2]
1 | 83% | 5% | 82% | 64% | Cc1ccc2cc(-c3n[nH]c4ccc(NC5CCN(Cc6ccccc6)CC5)cc34)[nH]c2c1 | 106%
2 | 95% | 8% | 85% | 39% | Cc1ccc2cc(-c3n[nH]c4ccc(NC5CCNC5)cc34)[nH]c2c1 (stereo not given) | 91%
